Data from ChEMBL document CHEMBL3351903, “A potent HDAC inhibitor, 1-alaninechlamydocin, from a Tolypocladium sp. induces G2/M cell cycle arrest and apoptosis in MIA PaCa-2 cells” (J Nat Prod, 2014).
The source made the active and inactive calls. The rule behind the calls is not given here. Where a SMILES comes first, the peptide text is derived from it. [ ]: non-standard residue; d: D form. ξ: configuration not given here. Aoe(9ξ) = N[C@@H](CCCCCC(=O)C1CO1)C(=O)O; dPip = O=C(O)[C@H]1CCCCN1

Experiments:
MIA PaCa-2 [1] = assay: (§1) Antiproliferative activity against human MIAPaCa2 cells after 48 hrs by MTT assay; assay type: functional
Outline: (§2)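 Cells held in RPMI with 5% FetalClone III and penicillin/streptomycin (50 U/mL, 50 μg/mL); hTERT-HPNE also given 10 ng/mL recombinant human EGF; used within 3 months of thaw. 48 h compound exposure, DMSO ≤1% final, then MTT.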

[2] = as §1; assay type: functional; conditions: MIA PaCa-2, 48 h; outline: as §2
[3] = Antiproliferative activity against human PANC1 cells after 48 hrs by MTT assay; assay type: functional; conditions: PANC-1, 48 h; for CC50: read-out: LC50 (the source's name); outline: as §2
[4] = Antiproliferative activity against hTERT expressing immortalized human HPNE cells after 48 hrs by MTT assay; assay type: functional; conditions: for CC50: read-out: LC50 (the source's name); outline: as §2
MIA PaCa-2 [5] = assay: Induction of PARP cleavage in human MIAPaCa2 cells at 20 nM after 20 hrs by SDS-PAGE and immunoblotting; assay type: functional, cell-based
Outline: (§3)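 MIA PaCa-2 cells treated 20 h with vehicle, 8 or 20 nM. Total cell lysates run on SDS-PAGE and immunoblotted with a PARP antibody recognizing full-length and cleaved forms. Detection by HRP-conjugated secondary antibody.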

[6] = biological target: Histone deacetylase (Homo sapiens) (UniProt Q13547+O15379+Q9UBN7+Q92769+Q9UQL6+Q8WUI4+Q9BY41+Q96DB2+P56524+Q9UKV0+Q969S8); assay: Inhibition of HDAC in human HeLa cell lysates after 30 mins by fluorescence based assay; assay type: protein assay
Outline: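 Fluorometric kit assay using HeLa cell lysate with 100 μM acetylated substrate in assay buffer. Compound added at 20-fold stock, 30 min at 30 °C. Developer then releases the fluorophore from deacetylated substrate; read at ex 355/em 460 nm. Triplicate wells normalized to signal without inhibitor; IC50 by nonlinear regression.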

MIA PaCa-2 [7] = assay: Induction of cell cycle arrest in human MIAPaCa2 cells assessed as accumulation at S phase at 8 nM after 20 hrs by propidium iodide staining based flow cytometry (reference value: 30.6%); assay type: functional
Outline: (§4)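 MIA PaCa-2 cells exposed 20 h to 8 or 20 nM, with vehicle-treated cells as comparison. Cells stained with propidium iodide and analysed by flow cytometry. Cell cycle phase distributions calculated by modelling software.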

MIA PaCa-2 [8] = assay: Induction of cell cycle arrest in human MIAPaCa2 cells assessed as accumulation at G1 phase at 20 nM after 20 hrs by propidium iodide staining based flow cytometry (reference value: 50.2%); assay type: functional; outline: as §4
MIA PaCa-2 [9] = assay: Induction of PARP cleavage in human MIAPaCa2 cells at 8 nM after 20 hrs by SDS-PAGE and immunoblotting; assay type: functional, cell-based; outline: as §3
MIA PaCa-2 [10] = assay: Antiproliferative activity against human MIAPaCa2 cells exposed to 25 nM compound incubated in human serum for 5 to 30 mins measured after 48 hrs by MTT assay; assay type: functional, cell-based
Outline: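 Compound DMSO stock mixed 1:10 with human type AB serum and held at room temperature for 5, 10, 15 or 30 min. Aliquots then added to 5000 MIA PaCa-2 cells per well, 25 nM final. Cells grown 48 h, then viability read by MTT.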

[11] = Half life in freshly prepared rat serum; assay type: ADME, cell-free
[12] = Half life in rat whole blood; assay type: ADME, tissue-based

CCC(=O)CCCCC[C@@H]1NC(=O)[C@H]2CCCCN2C(=O)[C@H]([C@@H](C)CC)NC(=O)[C@H](Cc2cn(OC)c3ccccc23)NC1=O
growth inhibition (GI) (MIA PaCa-2 [1]): Active

O=C(CCCCCCC(=O)Nc1ccccc1)NO [VORINOSTAT]
CC50 ([2]; read-out: LC50 (the source's name)): 4.85 µM
CC50 [3]: > 10 µM
TGI [4]: > 10 µM
CC50 [4]: > 10 µM

O=C(CCCCC[C@@H]1NC(=O)[C@H]2CCCCN2C(=O)[C@H](Cc2ccccc2)NC(=O)[C@H](Cc2ccccc2)NC1=O)C1CO1 (some centres undefined) (cyclo(FF[dPip][Aoe(9ξ)]))
growth inhibition (GI) (MIA PaCa-2 [1]): Active

C[C@@H]1NC(=O)[C@H](CCCCCC(=O)[C@@H]2CO2)NC(=O)[C@H]2CCCN2C(=O)[C@H](Cc2ccccc2)NC1=O
TGI [2]: 0.0088 µM
Activity (MIA PaCa-2 [5]): Active
TGI [3]: 0.05 µM
CC50 [3]: > 10 µM
inhibition [6]: Dose-dependent effect
Activity (MIA PaCa-2 [7]): 34.6%
TGI [4]: 0.66 µM
CC50 [4]: > 10 µM
Activity (MIA PaCa-2 [8]): 19.6%
Activity (MIA PaCa-2 [9]): Active
inhibition (MIA PaCa-2 [10]): Active

CC1(C)NC(=O)[C@H](CCCCCC(=O)[C@H]2CO2)NC(=O)[C@H]2CCCN2C(=O)[C@H](Cc2ccccc2)NC1=O [CHLAMYDOCIN]
half-life [11]: 8.7 min
half-life [12]: 0.68 to 3.6 min
